# Assay outcomes deposited in PubChem by Sanford-Burnham Center for Chemical Genomics.
# FLuc stim CS – firefly luciferase counter-screen for stimulation assays. P08659. ATPlite luciferase biochemical, luminescence, 10 min; 0 = ATP-free wells, 1 = DMSO control. activation factor at 10 µM. 200,000 tested, under 10 active;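 active means luciferase activation factor, scaled between plate controls, of at least 2 with compound at 10 µM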
# Target sequence (P08659 whole entry, looked up): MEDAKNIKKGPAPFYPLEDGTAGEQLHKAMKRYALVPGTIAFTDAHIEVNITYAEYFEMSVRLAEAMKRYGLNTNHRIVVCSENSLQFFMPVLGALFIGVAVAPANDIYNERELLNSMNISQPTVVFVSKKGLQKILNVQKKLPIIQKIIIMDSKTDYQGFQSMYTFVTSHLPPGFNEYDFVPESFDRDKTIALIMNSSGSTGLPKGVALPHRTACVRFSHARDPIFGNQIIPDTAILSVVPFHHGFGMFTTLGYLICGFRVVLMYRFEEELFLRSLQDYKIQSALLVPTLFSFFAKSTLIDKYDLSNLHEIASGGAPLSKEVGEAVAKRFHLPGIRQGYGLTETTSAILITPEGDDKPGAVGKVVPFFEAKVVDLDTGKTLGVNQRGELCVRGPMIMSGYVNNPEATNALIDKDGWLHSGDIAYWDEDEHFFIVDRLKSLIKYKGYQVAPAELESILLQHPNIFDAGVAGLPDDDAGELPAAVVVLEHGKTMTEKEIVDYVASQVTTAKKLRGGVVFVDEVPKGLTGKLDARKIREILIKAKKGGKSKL
#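 Assay system: Luciferase/luciferin reagent mix; Medium: PBS as buffer for the ATP substrate; Dosing: test compounds dosed from 2 mM stocks in 100% DMSO; Times: 10 min, room temperature; Signal: luminescence from luciferase reaction; Read-out: luciferase activation; Controls: No-ATP low control, compound-free enzyme-plus-ATP high control.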
# hiPSC survival – increases survival of single human iPS cells; AID 602274; hiPSC single-cell survival, ATPlite luminescence; 100% = ROCK inhibitor wells, 0% = DMSO; survival enhancement, % at 20 µM; actives 0.044% (n = 360,000); in the data active means survival enhancement above about 18%;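 further: cells exposed to compounds for 16 hours before the ATP read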
# PPC-1+TRAIL kill – compounds killing PPC-1 cancer cells with TRAIL present (potentiator screen, no TRAIL-free arm); PPC-1 cells + TRAIL, ATPLite viability luminescence; cell killing (% activity), % at 4 µM or 5 µM; actives 0.41% (n = 220,000); AID 1443;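 active means cell killing above 50% in the first pass at 4 µM, then a duplicate retest at 5 µM averaging 50% or more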;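 further: plate controls were cells with TRAIL plus DMSO for no effect and medium-only wells lacking cells for full effect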
# MIN6 prolif-1 – inducers of beta-cell replication in MIN6 cells; MIN6 cells proliferation, ATPlite luminescence, 48 h; cells starved in 0.2% serum; 100% = growth in 10% serum; proliferation, % at 10 µM; actives 0.29% (n = 330,000);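 active means compounds whose signal lies at least 3.5 SD above the mean of all wells on their plate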;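 further: 0% = DMSO-treated cells in low-serum medium and 100% = 10% serum control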
# FLuc inhib CS – Photinus pyralis luciferase inhibition counter-screen | ATPLite firefly luciferase biochemical luminescence, 10 min | inhibition, % at 10 µM | actives 1.5% (n = 200,000);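 active means inhibition above about 50% when tested at 10 µM, limit read from the data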
# TRAIL sens C8 – caspase-8 TRAIL sensitization | inhibition (viability loss, TRAIL sensitization), % at 10 µM | NB7+C8 cells + TRAIL, ATPlite viability luminescence | actives 1% (n = 360,000);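 active means compounds causing at least 50% loss of cell viability in the single-dose screen, relative to plate controls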
# MIN6 prolif-2 – confirmation of inducers of beta-cell replication in MIN6 cells | shares compounds with MIN6 prolif-1 | MIN6 beta-cell proliferation, ATPlite luminescence, 48 h; cells kept in 0.2% serum; scaled between 0.2% and 10% serum | proliferation increase, % at 50 µM | 920 tested, under 10 active;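 active means proliferation increase above 40% at any of the four tested concentrations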
# Numbers without * were called inactive; · = no result shown. Most compounds without a hit are left out; they make up all but 1.8% or so of the library.
SMILES,FLuc stim CS,hiPSC survival,PPC-1+TRAIL kill,MIN6 prolif-1,FLuc inhib CS,TRAIL sens C8,MIN6 prolif-2
CCOC(=O)c1c(NC(=O)C(C)N2CCN(S(=O)(=O)c3cccs3)CC2)sc2c1CCC(C)C2 (centres undefined),1.1,0,9,5.5*,-8,1,-1
O=C(CN(Cc1ccccc1Cl)C(=O)c1csnn1)NCCc1ccccc1,·,1,·,6.0*,·,-1,-4
CCN(CC(=O)Nc1c(F)cccc1F)C(=O)c1ccc(S(=O)(=O)N2CCC(C)CC2)cc1,·,0,·,-5,·,-9,·
Cc1ccccc1NS(=O)(=O)c1ccc(C(=O)NCC(c2ccco2)N(C)C)cc1 (centres undefined),·,1,·,12*,·,23,-3
CCOc1ccc(CCNC(=O)CCCn2c(=O)c3cccn3c3cccnc32)cc1OCC,·,0,·,17*,·,1,1
N#CCCN1CCN(CCC#N)C1=S,·,1,·,·,·,-6,·
Cc1nnc2ccc(-c3ccc(NC(=O)c4ccc(Cl)nc4)cc3)nn12,1.1,·,-10,8.5*,-8,·,-1
O=C(NC1CCCC1)C(c1ccncc1)N(C(=O)c1csnn1)c1ccc(F)c(Cl)c1 (centres undefined),·,0,·,5.9*,·,2,0
CC(/C=N/Nc1ccc2nncn2n1)=C\c1ccccc1,·,0,14,-1,·,-11,·
Cc1c(-c2ccccc2)[n+](=O)c2c(n1[O-])CCC2,1,0,-8,8.9*,2,-7,-2
COC(=O)[C@@]12CCCCN1[C@H](c1ccc(-c3ccc(F)cc3)c(OC)c1)[C@@H]1C(=O)N(C)C(=O)[C@@H]12,·,1,·,-7,·,1,·
O=C(O)CCC(NC(=O)c1ccc(Cl)cc1)C(=O)O (centres undefined),1,2,13,-2,3,1,·
CNCCCOc1cccc(OC(C)C)c1,1,4,10,6.3*,-2,10,-1
COCCC(=O)N1CCC(Oc2ccc(C(=O)N(C)C3CCCCC3)cc2)CC1,·,0,·,6.6*,·,-9,-3
O=C1C(C=NCc2ccncc2)=C(O)c2ccccc21,1,-1,3,1,-2,-23,·
COc1ccc(NC(=O)C23CC4CC(CC(Cl)(C4)C2)C3)cc1S(=O)(=O)N1CCOCC1,·,1,·,1,·,-1,·
CCOc1ccc(OCc2ccc(C(=O)NCc3ccncc3)o2)cc1,1,-1,3,4.9*,-4,-9,-5
CCCCn1c(SCC(=O)c2cc(OC)ccc2OC)nc2cc(S(N)(=O)=O)ccc21,1,-4,8,0.0*,-3,-5,6
Oc1ccc(N2CCN(c3nnnn3-c3ccccc3)CC2)cc1,1.1,-1,10,-3,-7,1,·
CCCCN(CC)C(=O)c1cc2c(=O)n3cccc(C)c3nc2s1,·,0,·,11*,·,0,-6
Cc1cc(NC(=O)c2cnn3c(C(F)F)cc(C4CC4)nc23)no1,1.1,-4,32,5.5*,-11,12,5
CCCOc1c(Cl)cc(C(=O)NC)cc1OC,1.1,0,14,9.7*,-8,-10,5
COC(=O)c1cnc(N2CCOCC2)nc1C(F)(F)F,·,0,4,6.3*,·,0,0
COC(=O)C(Cc1ccccc1)NC(=O)C(CC(C)C)NC(=O)OC(C)(C)C (centres undefined),1.1,1,-5,1,-5,-6,·
CCOC(=O)C1CCCN(C2CC(=O)N(c3ccc(N4C(=O)CC(N5CCCC(C(=O)OCC)C5)C4=O)cc3)C2=O)C1 (centres undefined),1,4,-25,9.5*,-2,-7,-1
CCC(=O)Nc1cccc(-c2cnc3ccccc3n2)c1,0.9,0,2,-1,10,-7,·
CC(=O)Nc1ccc(NC(=O)C(C)NC(C)c2cccc3ccccc23)cc1 (centres undefined),·,0,·,-1,·,-7,·
O=C(NCCCCCCNC(=O)c1ccncc1)c1ccncc1,·,0,·,-1,·,-2,·
